Assay results reported in ChEMBL document CHEMBL1151458, “Comparative analysis of the bactericidal activities of amphibian peptide analogues against multidrug-resistant nosocomial bacterial strains” (2008).
Active and inactive are the calls of the source. No cut-off for these calls is given here.

Tests used:
Pseudomonas aeruginosa [1] = experiment: Bactericidal activity against Pseudomonas aeruginosa isolate 2 with AMP-CFZ-CIP-CTX-CXM-GEN-LVX-IPM-MEM-SXT-TET resistance phenotype assessed as concentration required for >= 3 log10 CFU/ml reduction in viable bacteria in sodium phosphate buffer at pH 7.4 after 1.5 hrs by liquid microdilution assay; assay type: functional
How it was run: (§1)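 Clinical multidrug-resistant isolates grown to mid-log in tryptone soy broth and stored frozen. Exponential cells resuspended in 10 mM sodium phosphate buffer, pH 7.4, at 1 × 10^7 CFU/ml; 10 μl incubated with graded peptide concentrations in 100 μl at 37°C for 1.5 h. Plated on tryptone soy agar, CFU read after 24 h at 37°C. Peptide stocks in 20% ethanol.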

Enterococcus faecium [2] = experiment: Bactericidal activity against Enterococcus faecium isolate 3 with AMP-CIP-CTX-ERY-GEN-LVX-SXT-TEC-VAN resistance phenotype assessed as concentration required for >= 3 log10 CFU/ml reduction in viable bacteria in 20% heat-inactivated human serum after 1.5 hrs by liquid microdilution assay; assay type: functional
How it was run: (§2)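 The buffer microdilution kill assay (1 × 10^7 CFU/ml mid-log cells, 10 μl in 100 μl, 37°C, 1.5 h, CFU on tryptone soy agar after 24 h) with serum added to 20% or 40% final. Serum was pooled from five healthy donors, clotted at room temperature, spun at 300 × g and heat-inactivated at 56°C for 30 min.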

[3] = tested on: Stenotrophomonas maltophilia; experiment: Bactericidal activity against Stenotrophomonas maltophilia isolate 2 with AMK-CIP-CTX-IPM-MEM-SAM-TZP resistance phenotype assessed as concentration required for >= 3 log10 CFU/ml reduction in viable bacteria in 20% heat-inactivated human serum after 1.5 hrs by liquid microdilution assay; assay type: functional; how it was run: as §2
Acinetobacter baumannii [4] = experiment: Bactericidal activity against Acinetobacter baumannii isolate 3 with AMP-AMC-CFZ-CIP-IPM-SXT-TET-TOB resistance phenotype assessed as concentration required for >= 3 log10 CFU/ml reduction in viable bacteria in 20% heat-inactivated human serum after 1.5 hrs by liquid microdilution assay; assay type: functional; how it was run: as §2
Pseudomonas aeruginosa [5] = experiment: Bactericidal activity against Pseudomonas aeruginosa isolate 1 with AMP-CFZ-CIP-CTX-CXM-GEN-LVX-SXT-TET resistance phenotype assessed as concentration required for >= 3 log10 CFU/ml reduction in viable bacteria in 20% heat-inactivated human serum after 1.5 hrs by liquid microdilution assay; assay type: functional; how it was run: as §2
[6] = tested on: Stenotrophomonas maltophilia; experiment: Bactericidal activity against Stenotrophomonas maltophilia isolate 2 with AMK-CIP-CTX-IPM-MEM-SAM-TZP resistance phenotype assessed as concentration required for >= 3 log10 CFU/ml reduction in viable bacteria in 40% heat-inactivated human serum after 1.5 hrs by liquid microdilution assay; assay type: functional; how it was run: as §2
Acinetobacter baumannii [7] = experiment: Bactericidal activity against Acinetobacter baumannii isolate 3 with AMP-AMC-CFZ-CIP-IPM-SXT-TET-TOB resistance phenotype assessed as concentration required for >= 3 log10 CFU/ml reduction in viable bacteria in 40% heat-inactivated human serum after 1.5 hrs by liquid microdilution assay; assay type: functional; how it was run: as §2
Enterococcus faecium [8] = experiment: Antimicrobial activity against Enterococcus faecium isolate 3 with AMP-CIP-CTX-ERY-GEN-LVX-SXT-TEC-VAN resistance phenotype at bactericidal concentration within 30 mins; assay type: functional, organism-based
How it was run: (§3)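 Time-kill in 10 mM sodium phosphate buffer, pH 7.4: 1 × 10^7 CFU/ml mid-log clinical isolate (10 μl) exposed at 37°C to peptide at the 1.5-h bactericidal concentration or twofold that, in 100 μl. Samples taken from 2 min onward, plated on tryptone soy agar, CFU counted after 24 h at 37°C. Killing taken as ≥3 log10 CFU/ml drop.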

Enterococcus faecium [9] = experiment: Antimicrobial activity against Enterococcus faecium isolate 3 with AMP-CIP-CTX-ERY-GEN-LVX-SXT-TEC-VAN resistance phenotype at twofold the bactericidal concentration within 30 mins; assay type: functional, organism-based; how it was run: as §3
Staphylococcus aureus [10] = experiment: Antimicrobial activity against Staphylococcus aureus isolate 1 with AMC-AMP-CIP-ERY-GEN-OXA-RIF resistance phenotype at twofold the bactericidal concentration within 30 mins; assay type: functional, organism-based; how it was run: as §3
[11] = tested on: Stenotrophomonas maltophilia; experiment: Antimicrobial activity against Stenotrophomonas maltophilia isolate 2 with AMK-CIP-CTX-IPM-MEM-SAM-TZP resistance phenotype assessed as assessed as time to kill at twofold bactericidal concentration; assay type: functional; how it was run: as §3
Pseudomonas aeruginosa [12] = experiment: Antimicrobial activity against Pseudomonas aeruginosa isolate 1 with AMP-CFZ-CIP-CTX-CXM-GEN-LVX-SXT-TET resistance phenotype at bactericidal concentration after 30 mins by time kill assay; assay type: functional, organism-based; how it was run: as §3
Pseudomonas aeruginosa [13] = experiment: Antimicrobial activity against Pseudomonas aeruginosa isolate 1 with AMP-CFZ-CIP-CTX-CXM-GEN-LVX-SXT-TET resistance phenotype at twofold bactericidal concentration after 10 to 30 mins by time kill assay; assay type: functional, organism-based; how it was run: as §3
Staphylococcus aureus [14] = experiment: Antimicrobial activity against Staphylococcus aureus isolate 1 with AMC-AMP-CIP-ERY-GEN-OXA-RIF resistance phenotype at bactericidal concentration within 30 mins; assay type: functional, organism-based; how it was run: as §3
Enterococcus faecium [15] = experiment: Antimicrobial activity against Enterococcus faecium isolate 3 with AMP-CIP-CTX-ERY-GEN-LVX-SXT-TEC-VAN resistance phenotype assessed as time to kill at twofold the bactericidal concentration; assay type: functional, organism-based; how it was run: as §3
Enterococcus faecium [16] = experiment: Bactericidal activity against Enterococcus faecium isolate 6 with AMP-AMC-CLI-CRO-CTX-CIP-ERY-GEN-KAN-LVX-SXT-VAN resistance phenotype assessed as concentration required for >= 3 log10 CFU/ml reduction in viable bacteria in sodium phosphate buffer at pH 7.4 after 1.5 hrs by liquid microdilution assay; assay type: functional; how it was run: as §1
Staphylococcus aureus [17] = experiment: Bactericidal activity against Staphylococcus aureus isolate 1 with AMC-AMP-CIP-ERY-GEN-OXA-RIF resistance phenotype assessed as concentration required for >= 3 log10 CFU/ml reduction in viable bacteria in sodium phosphate buffer at pH 7.4 after 1.5 hrs by liquid microdilution assay; assay type: functional; how it was run: as §1
Staphylococcus aureus [18] = experiment: Bactericidal activity against Staphylococcus aureus isolate 2 with AMC-AMP-CIP-ERY-GEN-LVX-OXA-RIF-TET resistance phenotype assessed as concentration required for >= 3 log10 CFU/ml reduction in viable bacteria in sodium phosphate buffer at pH 7.4 after 1.5 hrs by liquid microdilution assay; assay type: functional; how it was run: as §1
[19] = tested on: Stenotrophomonas maltophilia; experiment: Bactericidal activity against Stenotrophomonas maltophilia isolate 4 with AMK-CAZ-CIP-FEP-IPM-SAM-TZP resistance phenotype assessed as concentration required for >= 3 log10 CFU/ml reduction in viable bacteria in sodium phosphate buffer at pH 7.4 after 1.5 hrs by liquid microdilution assay; assay type: functional; how it was run: as §1
Acinetobacter baumannii [20] = experiment: Bactericidal activity against Acinetobacter baumannii isolate 1 with AMP-AMC-CFZ-CIP-IPM-LVX-PIP-SXT-TET resistance phenotype assessed as concentration required for >= 3 log10 CFU/ml reduction in viable bacteria in sodium phosphate buffer at pH 7.4 after 1.5 hrs by liquid microdilution assay; assay type: functional; how it was run: as §1
Acinetobacter baumannii [21] = experiment: Bactericidal activity against Acinetobacter baumannii isolate 2 with AMP-CFZ-CIP-LVX-PIP-SXT resistance phenotype assessed as concentration required for >= 3 log10 CFU/ml reduction in viable bacteria in sodium phosphate buffer at pH 7.4 after 1.5 hrs by liquid microdilution assay; assay type: functional; how it was run: as §1
Pseudomonas aeruginosa [22] = experiment: Bactericidal activity against Pseudomonas aeruginosa isolate 1 with AMP-CFZ-CIP-CTX-CXM-GEN-LVX-SXT-TET resistance phenotype assessed as concentration required for >= 3 log10 CFU/ml reduction in viable bacteria in sodium phosphate buffer at pH 7.4 after 1.5 hrs by liquid microdilution assay; assay type: functional; how it was run: as §1

Work on H-GIFSKLAGKKLKNLLISG-NH2 yielded an Activity (Pseudomonas aeruginosa [1]) of 1 µM, an Activity (Enterococcus faecium [2]) of 32 µM and an Activity [3] of 8 µM. The Activity (Acinetobacter baumannii [4]) was 16 µM, the Activity (Pseudomonas aeruginosa [5]) was 4 µM and the Activity [6] was 16 µM. The Activity (Acinetobacter baumannii [7]) was 32 µM, the Activity (Enterococcus faecium [8]) was “inactive” and the Activity (Enterococcus faecium [9]) was “inactive”. The Activity (Staphylococcus aureus [10]) was “inactive”, the Time [11] was 2 min and the Activity (Pseudomonas aeruginosa [12]) was “inactive”. For the same substance, the Activity (Pseudomonas aeruginosa [13]) was “Active”, the Activity (Staphylococcus aureus [14]) was “inactive” and the Activity (Enterococcus faecium [15]) was “inactive”. For the same substance, the Activity (Enterococcus faecium [16]) was 2 µM, the Activity (Staphylococcus aureus [17]) was 32 µM and the Activity (Staphylococcus aureus [18]) was 16 µM. For the same substance, the Activity [19] was 0.5 µM, the Activity (Acinetobacter baumannii [20]) was 0.5 µM and the Activity (Acinetobacter baumannii [21]) was 0.5 µM. It also gave an Activity (Pseudomonas aeruginosa [22]) of 1 µM.
